The results in this text go back to ChEMBL document CHEMBL5653622 (Oncotarget, 2016).

The test system of series [1] is HT-29. As to the kind of experiment: Cytotoxicity against human HT-29 cells assessed as phosphorylation of CHK1 on S296 at 200 nM by Western blotting analysis. The class given is functional, cell-based. The method in brief:
(§1)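 HT29 colon cells treated with gemcitabine with or without inhibitor. Protein expression was read by western blotting with 50μg protein per lane.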
(In general: In western blotting, separated proteins are transferred to a membrane and probed.)

The subject of series [2] is HT-29. Kind of series: Cytotoxicity against human HT-29 cells assessed as phosphorylation of CHK1 on S280 at 200 nM by Western blotting analysis. It counts as functional, cell-based. An outline of the steps: as §1
Series [3] concerns HT-29. As to the kind of experiment: Cytotoxicity against human HT-29 cells assessed as phosphorylation of CHK1 on S317 at 200 nM by Western blotting analysis. It counts as functional, cell-based. The method in brief: as §1
The subject of series [4] is HT-29. As to the kind of experiment: Induction of cell cycle arrest in human HT-29 cells assessed as phosphorylation of CDK1 on pY15 at 200 nM by Western blotting analysis. It counts as functional, cell-based. An outline of the steps: as §1
For series [5], the system named is Mus musculus. Kind of series: In vivo inhibition of CHK1 in CRTac:Ncr-Fox1 mouse xenografted with human HT-29 cells assessed as increased phosphorylation of CHK1 on S296 at 100 mg/kg, iv administered for 24 hrs by Western blotting analysis. It counts as functional, organism-based. An outline of the steps:
(§2)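 HT29 s.c. xenografts in female athymic nude mice. Single gemcitabine dose 100mg/kg i.v. on day 0, then one inhibitor dose 50 or 100mg/kg p.o. (DPTW vehicle) 24h later. Tumors taken 24h after the last dose, western blotted, and signals quantified by normalizing to GAPDH.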

For series [6], the system named is Mus musculus. As to the kind of experiment: In vivo inhibition of CHK1 in CRTac:Ncr-Fox1 mouse xenografted with human HT-29 cells assessed as increased phosphorylation of CHK1 on S317 at 100 mg/kg, iv administered for 24 hrs by Western blotting analysis. The class given is functional, organism-based. The method in brief:
as §2

Series [7] relates to Mus musculus. Kind of series: In vivo inhibition of CHK1 in CRTac:Ncr-Fox1 mouse xenografted with human HT-29 cells assessed as increased phosphorylation of CDK1 on Y15 at 100 mg/kg, iv administered for 24 hrs by Western blotting analysis. It counts as functional, organism-based. The method in brief: as §2
A general note: In xenograft studies the graft and the host belong to different species.

Series [8] has as its system HT-29. As to the kind of experiment: Antitumor activity against human HT-29 cells xenografted in CRTac:Ncr-Fox1 mouse assessed as tumor growth delay at 100 mg/kg, iv (reference value: […] +/- 5.2 days). It counts as functional.
The test system of series [9] is HT-29. Kind of series: Antitumor activity against human HT-29 cells xenografted in CRTac:Ncr-Fox1 mouse assessed as tumor growth delay at 100 mg/kg, iv (reference value: 8.4 +/- 1.6 days). The class given is functional.
In series [10] the test system is HT-29. Kind of series: Antitumor activity against human HT-29 cells xenografted in CRTac:Ncr-Fox1 mouse assessed as tumor growth delay at 100 mg/kg, iv (reference value: 7.2 +/- 1.8 days). It counts as functional.
In the next series the test system is Calu-6. Kind of series: Antitumor activity against human Calu-6 cells xenografted in CRTac:Ncr-Fox1 mouse assessed as tumor growth delay time at 100 mg/kg, iv in presence of carboplatin (reference value: 6.4 +/- 2.5 days). It counts as functional.
Series [11] in a line: Toxicity in CRTac:Ncr-Fox1 mouse xenografted with human HT-29 cells assessed as body weight at 200 mg/kg, iv administered for 16 days relative to control. It counts as organism-based. The conditions noted are these: in vivo, 384 h, time 16 day.
Series [12] is described as follows: Toxicity in CRTac:Ncr-Fox1 mouse xenografted with human SW620 cells assessed as body weight at 100 mg/kg, iv administered for 9 days relative to control. The class given is organism-based, SW-620. The following applies: in vivo, 216 h, time 9 day.
Series [13] relates to Mus musculus. As to the kind of experiment: Effect on CHK1 in CRTac:Ncr-Fox1 athymic mouse xenografted with human Calu-6 cells assessed as phosphorylation of CHK1 at S296 at 100 mg/kg, iv in presence of carboplatin by Western blotting analysis. It counts as functional, organism-based. The method in brief: (§3)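 Female CRTac:Ncr-Fox1(nu) athymic mice carried s.c. Calu6 xenografts. Tumors were taken 6h after the last inhibitor dose, lysed in CHAPS buffer, and immunoblotted with GAPDH as loading control.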

Series [14] has as its system Mus musculus. Kind of series: Effect on CHK1 in CRTac:Ncr-Fox1 athymic mouse xenografted with human Calu-6 cells assessed as phosphorylation of CHK1 at S317 at 100 mg/kg, iv in presence of carboplatin by Western blotting analysis. It counts as functional, organism-based. An outline of the steps:
as §3

Series [15] relates to Mus musculus. As to the kind of experiment: Effect on CHK1 in CRTac:Ncr-Fox1 athymic mouse xenografted with human Calu-6 cells assessed as phosphorylation of CHK1 at S345 at 100 mg/kg, iv in presence of carboplatin by Western blotting analysis. The class given is functional, organism-based. The method in brief: as §3
Series [16] has as its system HT-29. As to the kind of experiment: Cytotoxicity against human HT-29 cells assessed as phosphorylation of CHK1 on S345 at 200 nM by Western blotting analysis. The class given is functional, cell-based. An outline of the steps: as §1

Molecules are shown by their SMILES. The source made the active and inactive calls. The rule behind the calls is not given here.

A word on the residual activity: it is the activity still measured, relative to the control. Turning to `Nc1ccn([C@@H]2O[C@H](CO)[C@@H](O)C2(F)F)c(=O)n1` [GEMCITABINE], the outcome in the series on HT-29 [1], in the series on HT-29 [2], in the series with HT-29 [3], in the series on HT-29 [4], in the series on Mus musculus [5] and with Mus musculus [6] was Active. Further, the result in the series with Mus musculus [7], in the series on Mus musculus [13], with Mus musculus [14], in the series on Mus musculus [15] and in the series on HT-29 [16] was Active. The Time in the series with HT-29 [8] was determined as 0.3 days; in the series with HT-29 [9], 2.6 days; in the series with HT-29 [10] it was 2.9 days; with Calu-6, 0.7 days. For the same compound, the values for the residual activity in [11] and in series [12] were 94.2% and 95.7%, respectively.
